Experimental data collected from several papers.
Each line is one published result; the experiments were not run side by side. pIC50: −log10 of the molar value. Converted amounts (≈) assume the structure as drawn.

SMILES | target or system | test | system | conditions | measurement | value
CCC1(c2ccc(N)cc2)CCC(=O)NC1=O (stereo not shown) | MCF-10A | cell growth or viability, CCK-8 | – | 48 h | pIC50 | < 4.30
CCCCCCC/C=C/C(=O)N1C(=O)/C(=C(\O)c2ccc(O)cc2)C(=O)C1CC(C)C (stereo not shown) | Burkholderia cepacia | microbial growth | ATCC25416 | – | MIC | 100 µg/mL (≈ 234 µM)
COc1cc2c3c(n(CCCNCCO)c(=O)c2cc1OC)-c1cc2c(cc1C3=O)OCO2 | SN12C | cell growth or viability | – | – | GI50 | < 0.01 µM
O=C(Oc1ccc(I)cc1)[c-]1cccc1.[Fe+2].c1cc[cH-]c1 | MCF-10A | cell growth or viability, MTT | – | 72 h | pIC50 | 5.15
CCCCCCC/C=C/C(=O)N1C(=O)/C(=C(\O)CCCC)C(=O)C1CC(C)C (stereo not shown) | Burkholderia cepacia | microbial growth | ATCC25416 | – | MIC | > 200 µg/mL
CCCCCCCCCOc1ccc2[nH]cc(CCN)c2c1 | CAL-27 | cell growth or viability | – | 72 h | pIC50 | 5.39
Cc1ccc(Cl)c(Nc2ccccc2C(=O)O)c1Cl | human PBMC | cell migration | – | 10 µM | inhibition | 100%
CCCCCCC/C=C/C(=O)N1C(=O)/C(=C(/C)O)C(=O)C1Cc1ccc(O)cc1 (stereo not shown) | Burkholderia cepacia | microbial growth | ATCC25416 | – | MIC | > 200 µg/mL
O=c1ccc2ccc3occc3c2o1 | – | tubulin polymerisation, inhibitor | – | 10 µM | inhibition | 57.1%
C=C(CCC=C(C)C)[C@H]1CC[C@H]2[C@@H]3CCC4=CC(=O)CC[C@]4(C)[C@H]3CC[C@@]12C | Leishmania mexicana | parasite growth | – | 48 h, promastigote | pIC50 | 4.52
CCCCCCC/C=C/C(=O)N1C(=O)/C(=C(\O)c2ccc(OCOCCOC)cc2)C(=O)C1CC(C)C (stereo not shown) | Burkholderia cepacia | microbial growth | ATCC25416 | – | MIC | > 200 µg/mL
NS(=O)(=O)c1cc(C(=O)O)c(NCc2ccco2)cc1Cl | human PBMC | cell migration | – | 10 µM | inhibition | 89%
CC(C)CCC[C@@H](C)[C@H]1CC[C@H]2[C@@H]3CCC4=CC(=O)CC[C@]4(C)[C@H]3CC[C@]12C | Leishmania mexicana | parasite growth | – | 48 h, promastigote | pIC50 | 4.09
